The structures appear in SMILES notation. Activity calls are given as the source filed them. The rule behind the calls is not given here.

The target in series [1] is Proto-oncogene tyrosine-protein kinase Src (Homo sapiens, UniProt P12931). The series can be described thus: Inhibition of recombinant human full-length N-terminal GST-tagged SRC (1 to 536 residues) expressed in baculovirus expression system using FAM-labelled P4 peptide as substrate preincubated for 10 mins followed by substrate addition and measured after 1 hr in presence of ATP by fluorescence assay.

The subject of series [2] is PCSK9/LDLR (Homo sapiens), Q8NBP7+P01130 [D374Y]. The series can be described thus: Inhibition of PCSK9 D374Y mutant (unknown origin) and LDLR protein-protein interaction in human PBMC assessed as increase in LDLR expression on lymphocyte surface at 0.1 to 0.4 uM measured after 4 hrs by flow cytometry analysis. In kind it is cell-based. In outline: (§1)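 PBMCs from healthy donors, frozen and then thawed, plated at 2 × 10^5 per well in RPMI with 10 mM HEPES, 1 mM pyruvate and 0.5% FCS for 2 h at 37 °C. Treated 4 h with or without 600 ng/mL PCSK9-D374Y plus compound. Cells stained 20 min at room temperature with APC-conjugated anti-LDLR; at least 5 × 10^3 gated lymphocytes read by flow cytometry. Values as % of PCSK9-free vehicle; triplicates, t test.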

For series [3] the test system is unchanged. The series can be described thus: Inhibition of PCSK9 D374Y mutant (unknown origin) and LDLR protein-protein interaction expressed in human PBMCs assessed as increase in LDLR expression on lymphocyte surface at 1 to 10 uM measured after 4 hrs by flow cytometry analysis. The method in brief: as §1
Series [4] in a line: Clearance in CD1 mouse at 0.4 mg/kg, iv administered as cassette dose measured upto 24 hrs by LC-MS/MS analysis. In kind it is ADME, organism-based. The conditions noted are these: in vivo. The method in brief: (§2)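 Male CD1 mice (second cassette 28–29 g, 7–8 weeks) given one IV 5-in-1 cassette at 0.4 mg/kg per compound in 5% DMAC/5% Solutol HS15/90% saline. Blood (~20 µL) into K2EDTA from the facial vein at 0.083–24 h, terminal bleed by cardiac puncture under isoflurane. Blood diluted with deionised water, stored at −80 °C, analysed by positive-ESI mass spectrometry.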

A short description of series [5]: Volume of distribution at steady state in CD1 mouse at 0.4 mg/kg, iv administered as cassette dose measured upto 24 hrs by LC-MS/MS analysis. The following applies: in vivo, read-out: Vdss. Format: ADME, organism-based. In outline:
as §2

Series [6] can be described thus: Terminal half life in CD1 mouse at 0.4 mg/kg, iv administered as cassette dose measured upto 24 hrs by LC-MS/MS analysis. Format: ADME, organism-based. The conditions noted are these: in vivo, read-out: beta t1/2 (converted). The method in brief: as §2
Series [7] can be described thus: AUCinfinity in CD1 mouse at 0.4 mg/kg, iv administered as cassette dose measured upto 24 hrs by LC-MS/MS analysis. In kind it is ADME, organism-based. The following applies: in vivo. Also noted: dose 0.4 mg/kg, route intravenous, time infinity. In outline:
as §2

Series [8] is described as follows: Tmax in C57BL/6 mouse at 20 mg/kg, po administered as single dose measured upto 24 hrs by LC-MS/MS analysis. The following applies: in vivo. Format: ADME, organism-based. The method in brief: (§3)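 Male C57BL/6 mice, single dose: IV 5 mg/kg in 85% saline/10% Solutol HS15/5% DMSO; SC 20 mg/kg in same vehicle; PO 20 mg/kg in 1% methylcellulose in water. About 110 µL blood taken into K2EDTA by retro-orbital puncture (terminal bleed by cardiac puncture under isoflurane) at 0.033–24 h. Plasma spun at 2000 g, 5 min, 4 °C, stored near −70 °C; n = 3 per route.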

A short description of series [9]: Cmax in C57BL/6 mouse at 20 mg/kg, sc administered as single dose measured upto 24 hrs by LC-MS/MS analysis. Format: ADME, organism-based. Also noted: dose 20 mg/kg, route subcutaneous. The following applies: in vivo. In outline:
as §3

Series [10] can be described thus: Cmax in C57BL/6 mouse at 20 mg/kg, po administered as single dose measured upto 24 hrs by LC-MS/MS analysis. In kind it is ADME, organism-based. Also noted: dose 20 mg/kg, route oral. The following applies: in vivo. The method in brief: as §3
Series [11] can be described thus: Clearance in C57BL/6 mouse at 5 mg/kg, iv administered as single dose measured upto 24 hrs by LC-MS/MS analysis. In kind it is ADME, organism-based. The following applies: in vivo. The method in brief:
as §3

Series [12] can be described thus: AUClast in C57BL/6 mouse at 20 mg/kg, sc administered as single dose measured upto 24 hrs by LC-MS/MS analysis. In kind it is ADME, organism-based. More on the design: dose 20 mg/kg, time < 24 hr, route subcutaneous. The following applies: in vivo. The method in brief:
as §3

Series [13] is described as follows: AUCinfinity in C57BL/6 mouse at 5 mg/kg, iv administered as single dose measured upto 24 hrs by LC-MS/MS analysis. In kind it is ADME, organism-based. More on the design: dose 5 mg/kg, route intravenous, time infinity. The conditions noted are these: in vivo. In outline:
as §3

Series [14] is described as follows: Bioavailability in C57BL/6 mouse at 20 mg/kg, sc administered as single dose measured upto 24 hrs by LC-MS/MS analysis. In kind it is ADME, organism-based. The following applies: in vivo. In outline:
as §3

Series [15] has as its system Mus musculus. The series can be described thus: Antihyperlipidemic activity in C57BL/6 mouse assessed as decrease in total cholesterol level at 16.4 mg/kg/day, sc administered daily for 14 days and measured on day 15 by colorimetric method relative to control. More on the design: scale not given: the % may be the effect or the level left. In kind it is functional. In outline: (§4)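 Female C57BL/6 wild-type or PCSK9−/− mice (8–16 weeks), acclimatised 7 days, 5 per group, dosed SC daily for 14 days at 3.28 or 16.4 mg/kg/day in 5% DMSO/95% saline, or vehicle alone. Blood taken into EDTA on days 0, 5, 10 and 15; plasma from 2500 g spin, stored at −20 °C. Total cholesterol and triglycerides read by colorimetric kits, PCSK9 by mouse ELISA; unpaired two-tailed t test against vehicle.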

Series [16] deals with Mus musculus. Nature of the series: Effect on total triglyceride level in C57BL/6 mouse at 3.28 to 16.4 mg/kg/day, sc administered daily for 14 days and measured on day 15 by colorimetric method. The following applies: in vivo, 336 h. Format: ADME, organism-based. In outline: as §4
For series [17], the system named is PCSK9/LDLR (Homo sapiens), Q8NBP7+P01130 [D374Y]. The series can be described thus: Inhibition of PCSK9 D374Y mutant (unknown origin) and LDLR protein-protein interaction in human HepG2 cells assessed as increase in Bodipy FL-labelled LDL uptake preincubated for 16 hrs followed by Bodipy FL-labelled LDL addition and measured after 4 hrs by fluorescence assay. In kind it is cell-based. In outline: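 HepG2 cells seeded at 2 × 10^5 cells/mL and attached overnight, then incubated 16 h with PCSK9-D374Y (2 μg/mL) plus compound (0.1 or 1 µM). Medium replaced with 10 μg/mL Bodipy FL LDL for 4 h. Cells washed with warm PBS; fluorescence read at ex 485/em 530 nm. Mean ± S.D.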

Series [18] is described as follows: Plasma concentration in C57BL/6 mouse at 20 mg/kg, sc administered as single dose measured after 24 hrs by LC-MS/MS analysis. In kind it is ADME, organism-based. In outline: as §3
Series [19] can be described thus: Time at which plasma concentration exceeds in vitro IC50 for inhibition of recombinant human His-tagged PCSK9 interaction with recombinant LDLR AB domain (unknown origin) in C57BL/6 mouse at 20 mg/kg, sc administered as single dose. The conditions noted are these: in vivo. Format: organism-based.

Proto-oncogene tyrosine-protein kinase Src, sequence (P12931 2-536 limits assumed): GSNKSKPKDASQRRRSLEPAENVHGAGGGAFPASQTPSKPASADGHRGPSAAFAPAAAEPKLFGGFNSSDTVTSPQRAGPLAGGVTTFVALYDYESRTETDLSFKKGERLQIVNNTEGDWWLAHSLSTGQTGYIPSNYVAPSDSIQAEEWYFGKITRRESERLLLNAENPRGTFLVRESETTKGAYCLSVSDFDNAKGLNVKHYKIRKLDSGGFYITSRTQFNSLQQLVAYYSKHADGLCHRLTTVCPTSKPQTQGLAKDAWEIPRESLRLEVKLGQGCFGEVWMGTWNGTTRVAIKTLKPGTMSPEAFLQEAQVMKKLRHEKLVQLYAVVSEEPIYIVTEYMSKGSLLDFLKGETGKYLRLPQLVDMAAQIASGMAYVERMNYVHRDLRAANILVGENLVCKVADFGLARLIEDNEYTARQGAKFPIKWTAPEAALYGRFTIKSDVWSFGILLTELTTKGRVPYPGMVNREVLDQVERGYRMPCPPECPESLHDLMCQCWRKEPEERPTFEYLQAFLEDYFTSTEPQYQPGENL

As for `Cc1cn(-c2cc(CN3CCC[C@H](N)C3)cc(NC(=O)c3ccc(C)c(Oc4ccccc4)c3)c2)cn1`, in series [1], the half-maximal inhibitory concentration (IC50) is over 10 µM. In addition, the inhibition entry in [2] is “inactive”. Further, the inhibition result in series [3] is “Active”. Besides, the clearance is 5 mL/min/kg in series [4] and 18.2 mL/min/kg in [11]. In series [5], the Vd came out at 9.13 L/kg. Moreover, in series [6], the half-life is 25.7 h. Besides, the area under the curve AUC(0-inf) in [7] is 1470 ng·h/mL; in series [13] it was 4600 ng·h/mL. For the same compound, the time to peak (Tmax) in [8] amounted to 2 h. For the same compound, the peak concentration (Cmax) is 2210 ng/mL in [9] and 52.6 ng/mL in series [10]. In series [12], this compound had an AUC(0-t) at 24 h of 16100 ng·h/mL. This compound also gave a bioavailability in series [14] of 91.3%. For the same compound, the Activity in [15] is given as 10%; in series [16] it was “Non-Toxic”. Moreover, the inhibition result in [17] is “Dose-dependent effect”. In addition, in series [18], the concentration at 24 h was 93 nM. The “T>IC50” value in series [19] was “>= 16 hr”.

For the origin of these results see ChEMBL document CHEMBL4627281, “A small molecule inhibitor of PCSK9 that antagonizes LDL receptor binding via interaction with a cryptic PCSK9 binding groove” (Bioorg Med Chem, 2020).
